Series [1] concerns the target T1, Large neutral amino acids transporter small subunit 2 (Homo sapiens) (UniProt Q9UHI5).
T1 sequence (whole entry): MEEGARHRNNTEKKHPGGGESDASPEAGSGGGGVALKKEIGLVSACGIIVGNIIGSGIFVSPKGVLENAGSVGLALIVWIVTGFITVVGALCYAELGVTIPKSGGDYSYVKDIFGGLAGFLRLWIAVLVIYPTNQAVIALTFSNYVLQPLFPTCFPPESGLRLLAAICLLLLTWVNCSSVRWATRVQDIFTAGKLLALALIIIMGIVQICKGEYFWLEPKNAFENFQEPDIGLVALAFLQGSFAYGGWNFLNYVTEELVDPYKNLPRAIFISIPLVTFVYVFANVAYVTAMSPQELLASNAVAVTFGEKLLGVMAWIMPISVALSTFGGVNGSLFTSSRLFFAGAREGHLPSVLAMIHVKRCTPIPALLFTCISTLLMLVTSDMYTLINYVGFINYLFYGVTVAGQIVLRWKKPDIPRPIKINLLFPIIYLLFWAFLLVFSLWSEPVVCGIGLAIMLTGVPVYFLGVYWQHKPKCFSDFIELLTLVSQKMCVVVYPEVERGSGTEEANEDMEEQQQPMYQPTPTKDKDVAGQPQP
Description: Competitive inhibition of [14C]-L-alanine uptake at LAT2 in human MCF7 cells at 100 uM preincubated for 10 mins followed by addition of substrate measured during 5 mins by liquid scintillation counting. Type of series: cell-based. In outline: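 MCF-7 cells were seeded at 1 × 10^5 cells/well and used one day later. Cells were washed and pre-incubated 10 min at 37 °C in HEPES-buffered HBSS (choline chloride, pH 7.4). Uptake of 10.0 µM [14C]-L-alanine ran 5 min at 37 °C with test agent (1–1000 µM) or DMSO blank. Cells were then given three ice-cold washes, lysed in 0.1 M NaOH and counted by liquid scintillation; n=3.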

Series [2] deals with T2, Large neutral amino acids transporter small subunit 1 (Homo sapiens, UniProt Q01650). Briefly: Drug uptake in human MCF7 cells assessed as LAT1 mediated drug transport per mg of protein at 100 uM measured 5 mins after cold wash by HPLC analysis. It is filed as ADME, cell-based. As to conditions: mcf7, 5 min. In outline:
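MCF-7 monolayers were incubated with 100 µM compound in HBSS at 37 °C for 5 or 30 min. Cells got three washes with ice-cold or warm (37 °C) HBSS; in the warm 30 min arm they were washed after 5 min and again after 30 min. Lysates (0.1 M NaOH) were quantified by HPLC-UV against a spiked lysate standard curve and normalised to protein (Bio-Rad assay).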

For series [3], the target named is T2, Large neutral amino acids transporter small subunit 1. Description: Competitive binding to LAT1 in human MCF7 cells at 100 uM after 30 mins in presence of OATP 1A2/2B1 inhibitor naringin by HPLC analysis. It is filed as cell-based. In outline:
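MCF-7 cells incubated 30 min at 37 °C in HBSS (pH 7.4) holding 100 µM test compound plus 500 µM competitor. Cells washed three times with ice-cold HBSS and lysed in 0.1 M NaOH. Cell-associated compound measured by HPLC against a lysate-spiked standard curve and normalised to protein. Mean ± SD, n=3.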

A short description of series [4]: Chemical stability of the compound in Tris-HCl buffer at pH 7.4 and 37 degreeC measured after 24 hrs by HPLC method. Type of series: physicochemical. The conditions noted are these: pH 7.4, 24 h. In outline: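 Incubated in isotonic Tris-HCl buffer, pH 7.4, at 37 °C for 24 h; monitored by UV-HPLC.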
A short description of series [5]: Metabolic stability in mouse liver S9 fraction at 37 degreeC in presence of NADPH regenerating system measured after 2 hrs by HPLC analysis. It is filed as ADME, subcellular. As to conditions: s9, 2 h.
Series [6] can be described thus: Metabolic stability in human plasma at 37 degreeC in presence of NADPH regenerating system measured after 2 hrs by HPLC analysis. Type of series: ADME, cell-free.
Series [7] concerns the target T2, Large neutral amino acids transporter small subunit 1. Briefly: Inhibition of LAT1 in human MCF7 cells assessed as potentiation of bestatin-induced antiproliferative activity by measuring reduction in cell viability at 25 uM measured after 24 hrs by resazurin dye-based fluorimetric analysis. In outline: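 MCF-7 cells seeded 2 × 10^4/well on collagen-coated plates, treated one day later in growth medium with inhibitor (25 or 100 µM) plus bestatin or cisplatin (100 µM) for up to 3 days. Viability read daily by resazurin fluorescence (ex 560/em 590 nm). Viability is treated relative to untreated control. Mean ± SD, n=3.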

For another series, the system named is MCF7. Description: Antiproliferative activity against human MCF7 cells assessed as reduction in cell viability at 100 measured after 72 hrs by resazurin dye-based fluorimetric analysis. Type of series: functional. In outline: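 MCF-7 cells were seeded at 2 × 10^4 cells/well on collagen-coated plates and treated one day later. Agents were given alone or combined (25 or 100 µM with 100 µM partner drug) in growth medium for 3 days. Viability was read daily by resazurin fluorescence (ex 560/em 590 nm) and expressed relative to untreated controls.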
In general terms: The colour change of resazurin is a common sign of viable cells or microbes.

Series [8] in a line: Cmax in mouse prostate at 23 umol/kg, ip administered as bolus by LC-MS analysis. Type of series: ADME, organism-based, Prostate gland. Set-up: dose 23 umol/kg, route intraperitoneal. The conditions noted are these: in vivo. In outline: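 Male adult mice (25 ± 5 g) given a single i.p. bolus at 23 µmol/kg. The dosing solution was 1.36 mM in 10% (v/v) DMSO, 20% (w/v) hydroxypropyl-β-cyclodextrin and 0.9% NaCl. Animals were decapitated at seven time points from 10 to 480 min. Plasma and tissues were acetonitrile-precipitated with repaglinide internal standard and analysed by LC-MS. Parameters were derived from concentration–time data, mean ± SEM (n=3).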

The nature of series [9]: Fraction unbound in mouse plasma at 23 umol/kg, ip administered as bolus by LC-MS analysis. Type of series: ADME, organism-based. In outline:
(§1)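 Unbound fraction was measured by equilibrium dialysis at 100 µM in mouse plasma and in brain, liver, kidney, heart and prostate homogenates.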

The nature of series [10]: Fraction unbound in mouse prostate at 23 umol/kg, ip administered as bolus by LC-MS analysis. It is filed as ADME, organism-based, Prostate gland. In outline:
as §1

Series [11] in a line: fCmax in mouse heart at 23 umol/kg, ip administered as bolus by LC-MS analysis. As to conditions: in vivo. Type of series: ADME, organism-based. In outline: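 Male mice (25 ± 5 g) dosed i.p. as a bolus at 23 µmol/kg in DMSO/hydroxypropyl-β-cyclodextrin/saline vehicle, sampled at time points 10–480 min; plasma and tissue homogenates (1:3 water) analysed by LC-MS. […] Mean ± SEM.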

Series [12] is described as follows: Tmax in mouse plasma at 23 umol/kg, ip administered as bolus by LC-MS analysis. It is filed as ADME, organism-based. In outline:
(§2)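 Adult male mice (25 ± 5 g) given a single i.p. bolus of 23 µmol/kg, dosing solution 1.36 mM in 10% (v/v) DMSO, 20% (w/v) hydroxypropyl-β-cyclodextrin, 0.9% NaCl in water. Decapitation at time points 10–480 min; plasma, brain, liver, prostate, kidney, heart collected. Acetonitrile precipitation with repaglinide internal standard, LC-MS (ESI positive). tmax and t½β taken from concentration-time data; mean ± SEM, n=3.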

Series [13] can be described thus: Tmax in mouse heart at 23 umol/kg, ip administered as bolus by LC-MS analysis. It is filed as ADME, organism-based. In outline:
as §2

Series [14] is described as follows: Metabolic stability in mouse liver microsomes at 37 degreeC in presence of NADPH regenerating system measured after 2 hrs by HPLC analysis. Type of series: ADME, Microsome. In outline:
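Incubated at 37 °C for 2 h with mouse liver S9 fraction or with mouse liver microsomes plus NADPH; monitored by UV-HPLC chromatograms.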

The source made the active and inactive calls. The calls are words filed in the database; no cut-off is given here.

T2 sequence (Q01650 whole entry): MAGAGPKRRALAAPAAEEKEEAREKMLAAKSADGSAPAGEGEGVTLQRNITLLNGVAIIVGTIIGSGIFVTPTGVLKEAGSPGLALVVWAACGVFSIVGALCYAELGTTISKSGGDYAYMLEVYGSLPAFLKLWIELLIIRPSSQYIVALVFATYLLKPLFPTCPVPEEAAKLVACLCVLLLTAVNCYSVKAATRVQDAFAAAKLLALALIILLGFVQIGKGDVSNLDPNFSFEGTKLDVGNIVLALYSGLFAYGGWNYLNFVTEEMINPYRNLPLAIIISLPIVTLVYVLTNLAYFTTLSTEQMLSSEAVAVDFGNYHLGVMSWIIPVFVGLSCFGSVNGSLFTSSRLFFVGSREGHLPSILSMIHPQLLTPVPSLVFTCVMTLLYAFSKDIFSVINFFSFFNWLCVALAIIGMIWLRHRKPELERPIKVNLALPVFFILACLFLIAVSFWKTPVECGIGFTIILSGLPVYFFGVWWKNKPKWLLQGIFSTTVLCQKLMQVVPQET

The term inhibition denotes how much of the control response was suppressed. The low end stands for a response near the control, the high end for a response far below the control. The term fraction unbound denotes the share of the substance not bound to proteins or other matrix. A lower fraction unbound goes with little free substance. What is called Tmax is the time from dosing to the highest level. `CNC(=O)COc1ccc(-c2c(C#N)c(NC(=O)c3cccc(C[C@H](N)C(=O)O)c3)n3c(nc4ccccc43)c2C#N)cc1`: the inhibition in series [1] came to 3.93%. In series [2], the Drug uptake amounted to 2.8 nmol/mg. Moreover, the outcome in series [3] was Active. For the same compound, the Stability entry in series [4], in [5], in series [6] and in series [14] was “Stable” throughout. Besides, the values for the Activity (in series [7]; in the series on MCF7) were 24.7% and 47.7%, respectively. In series [8], the Cmax is 24.1 nmol/g. The fraction unbound was 0.0098 in series [9] and 0.0144 in [10]. Further, in [11], the fCmax worked out at 0.08 nmol/g. The Tmax was 10 min in [12] and 30 min in series [13].

These data come from ChEMBL document CHEMBL4425108, “A Selective and Slowly Reversible Inhibitor of l-Type Amino Acid Transporter 1 (LAT1) Potentiates Antiproliferative Drug Efficacy in Cancer Cells” (J Med Chem, 2016).
